# High-throughput results (PubChem)
# Sampled rows, rich in hits. Any-hit rate of the full collection: about 11%.
# WT yeast gro inh = growth inhibition of WT yeast, mitochondrial fusion screen; mitochondrial fusion phenotypic screen, WT strain; inhibition, % at 10 µM; hit rate 2.1% among 190,000; in the data active means inhibition above about 58%; tested in S. cerevisiae
# Diaphorase act = counter-screen for diaphorase-based assays: diaphorase activators and chemical reducers; Diaphorase/resazurin coupled assay, resorufin fluorescence, 16 min; active compounds read high; 1 = vehicle wells, 0 = NADH-free wells; activation factor at 20 µM; hit rate 0.005% among 190,000;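 active means diaphorase activity raised at least twofold by the compound at 20 µM; inactive means activation factor below 2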
#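 Assay system: Purified diaphorase enzyme from Clostridium kluyveri | Amount: Enzyme 0.07 U/mL final | Dosing: Compound 20 µM once, DMSO 1% | Timing: 16 min reaction at room temperature | Detection: Fluorescence, excitation 544 nm and emission 590 nm | Evaluation: Higher resorufin formation from activation or reduction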
# Lmaj promast = Leishmania major promastigote growth inhibition; Leishmania major promastigotes, resazurin fluorescence viability; inhibition, % at 10 µM; hit rate 9% among 200,000; AID 1063;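 further: promastigotes grown with compound for 44 hours at 28 °C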
# G6PDH counter = inhibits Leuconostoc G6PDH, flagging false hits in G6PDH-based assays; Purified L. mesenteroides G6PDH, diaphorase/resazurin coupled fluorescence, 45 min; inhibition, % at 5 µM; hit rate 0.12% among 200,000; AID 1020
# Diaphorase inh = diaphorase inhibition or chemical oxidation counter-screen | hit rate 0.69% among 190,000 | inhibition, % at 20 µM | diaphorase resazurin-to-resorufin fluorescence, NADH, 16 min; bacterial (C. kluyveri) enzyme, not human;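 active means primary screen inhibition at 20 µM above a set limit, cut at about 50% in these data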;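 further: plate controls were DMSO with full reaction for no effect and wells lacking NADH for full effect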
#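 Test system: bacterial diaphorase enzyme (C. kluyveri); Quantity: 0.14 U/mL diaphorase, enzyme working solution; Times: reaction incubation of 16 min at room temperature; Measured by: fluorescence of resorufin formed from resazurin, Ex 544/Em 590 nm; Benchmarks: positive control minus NADH, DMSO neutral control.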
# Numbers without * were called inactive; nt = no result given. Unless noted, no stated cut-off is given here; in the data, active means inhibition above about 50%; inactive means the rest.
SMILES,WT yeast gro inh,Diaphorase act,Lmaj promast,G6PDH counter,Diaphorase inh
Cc1cc(N2CCN(C)CC2)nc2ccc(NC(=S)NCc3cccs3)cc12,20.9,1.1,99.2*,-8.6,-10.6
c1ccc(Cc2noc(CN3CCN(CCOc4ccccc4)CC3)n2)cc1,6.2,1,75.1*,2.9,0.5
CC1(C)Cc2c(c(N3CCOCC3)nc3sc4c(=O)[nH]cnc4c23)CS1,-1.7,0.7,14.0,2.0,35.0
O=C(NC1CCCCC1)c1sc(=S)n2c1[nH]c(=O)c1ccccc12,64.1*,0.6,-11.3,4.6,43.2
O=C(Nc1ccccc1N1CCN(c2ccccc2)CC1)C12CC3CC(CC(C3)C1)C2,40.7,1.1,97.9*,7.1,-6.0
CCOC(=O)C1(Cc2ccccc2Cl)CCN(C(=O)CCn2ccnc2C)CC1,4.7,1,99.7*,5.7,-3.4
CCO/C(=C/c1sc2ccc(OC)cc2[n+]1CCCS(=O)(=O)[O-])CC,2.1,0.8,-5.9,-1.2,19.7
CCN1CCN(C(=O)c2ccc(CN(c3ccccc3)S(=O)(=O)c3ccccc3)cc2)CC1,-8.1,1,79.9*,17.2,2.5
O=c1cnn(-c2ccccc2)c(-c2ccccc2)c1,11.3,1,82.0*,9.1,2.2
Cc1cc2nc(-c3ccc(SCC(=O)N4CCc5ccccc54)nc3)[nH]c2cc1C,18.1,1,86.5*,-1.5,-4.6
CC1(C)N=C(c2ccc(Cl)cc2Cl)C(=O)N1,15.7,0.9,-5.2,4.9,14.3
COc1cccc2cc(C(=O)Nc3ccc(F)cc3)c(=Nc3ccc(C(=O)O)cc3)oc12,-6.1,0.4,-1.0,0.2,61.9*
COC(=O)c1oc2ccc(Br)cc2c1NC(=O)CN1CCN(C)CC1,nt,nt,100.4*,nt,nt
OCc1ccc(O)c2ncccc12,6.7,0.7,100.3*,52.6*,27.9
COc1ccc(NC(=O)CN(C2CCCCC2)S(C)(=O)=O)cc1Cl,11.8,0.9,3.2,6.3,10.1
COc1cccc(OCCOCCOc2ccc(C)cc2[N+](=O)[O-])c1,18.4,0.8,3.0,3.6,15.8
COc1ccc(CN2CCOCC2)cc1,-1.3,1,2.3,7.7,4.8
O=C(Cn1cc([N+](=O)[O-])nc1[N+](=O)[O-])N1CCN(c2ccccc2)CC1,-10.5,0.9,100.4*,13.0,10.2
C=CCc1cc(Cl)ccc1OCCN(C)C,-16.7,0.9,96.2*,2.9,6.6
CS(=O)(=O)c1ccc(C(=O)NC2CCCc3ccccc32)cc1 (stereo not drawn),0.3,1.2,0.7,5.7,-15.1
COc1ccc(C(C)=O)cc1CSc1nc2ccccc2c(=O)n1-c1ccccc1,32.8,1.1,0.5,-7.3,-6.7
O=C(NCc1ccccc1)c1ccc(S(=O)(=O)N2CCCC2)cc1,nt,1,2.0,11.3,1.3
COc1cc(NC(=S)NCCC(c2ccccc2)c2ccccc2)cc(OC)c1,65.7*,0.9,46.6,12.7,7.8
CCOC(=O)c1ccccc1NC(=O)c1cc(S(=O)(=O)N2CCOCC2)ccc1F,0.1,0.9,-1.4,-4.4,13.3
CCC(C)(C)NC(=O)/C=C/c1cnc2ccccc2n1,-8.1,0.9,51.9*,-1.3,10.1
SMILES,WT yeast gro inh,Diaphorase act,Lmaj promast,G6PDH counter,Diaphorase inh
Cc1ccc2nc(N3CCN(c4ccccc4F)CC3)c(C=O)c(=O)n2c1,6.2,0.5,-8.5,17.5,53.2*
C/C(=N\OC(=O)c1ccc(Br)cc1)c1ccccn1,-26.2,0.9,88.0*,-0.1,8.8
Cc1cccc(/C(N)=N/OC(=O)Cc2ccccc2)c1,14.5,1,-2.9,6.9,4.5
O=S(Cc1ccc(Br)cc1)Cc1nnc(SCc2c(Cl)cccc2Cl)n1-c1ccccc1 (stereo not drawn),47.8,0.7,96.0*,-20.8,31.6
CCN(CC1COc2ccccc2O1)S(=O)(=O)c1ccc(C)cc1 (stereo not drawn),27.9,0.9,45.7,-6.1,13.6
Cc1ccc2nc(C)cc(Cl)c2c1,-6.8,0.8,-6.4,4.1,22.7
CC(=O)c1sc(N2C(=O)c3oc4ccccc4c(=O)c3C2c2ccc(C)o2)nc1C (stereo not drawn),18.1,nt,nt,nt,nt
CC(=O)C(/C=N/c1cc(-c2ccc(C)cc2)nn1-c1ccccc1)=C(\C)O,-2.9,0.9,63.5*,-0.1,9.2
CC1CCN(S(=O)(=O)c2ccc3ncn(CC(=O)N4CCN(C)CC4)c(=O)c3c2)CC1,-13.3,0.9,2.1,4.8,6.5
Cc1ccc(NC(=O)c2nc[nH]c2C(=O)N[C@@H](C)c2ccccc2)cc1,74.3*,0.7,35.4,10.7,34.9
COc1ccccc1-c1c(-c2ccc(OCC(=O)NN)cc2O)n[nH]c1C(F)(F)F,11.5,0.8,87.2*,11.0,20.3
CC(=O)N1CCN(C(=S)Nc2ccc(SC(F)F)cc2)CC1,-5.7,1,0.4,0.1,2.8
COCCn1ccc(O)c(Cc2ccccc2)c1=O,0.6,0.9,-4.0,-6.4,10.7
CCOC(=O)C1(Cc2ccccc2C)CCCN(Cc2cn(C)nc2C)C1 (stereo not drawn),-3.6,0.8,13.9,17.8,18.3
O=C1NCC2=C1C(c1ccc(Br)cc1)Nc1ccccc1N2 (stereo not drawn),5.0,0.9,7.4,-0.5,12.3
COC(=O)c1ccc(Cn2nc(C)cc2C)cc1,-22.8,1,-5.6,-1.1,3.0
CCOC(=O)C(C)Oc1ccc(C2NC(=O)NC(C)=C2C(=O)Nc2ccccc2C)cc1 (stereo not drawn),-2.4,0.9,-0.1,7.5,13.6
CN1CCN(S(=O)(=O)c2ccc(Sc3nnnn3-c3ccccc3)c([N+](=O)[O-])c2)CC1,7.1,0.6,100.0*,7.5,39.1
Oc1ccccc1CNc1ccc2c(c1)OCCO2,3.4,0.8,2.1,15.9,23.3
CCCc1nnc(SCc2ccc(OC)cc2)n1N,4.1,0.9,-4.3,4.6,10.4
COc1ccc(NC(=S)NNC(=O)c2nnn(-c3ccccc3)c2C)cc1,-9.9,1,-0.6,2.7,4.5
CC(C)CCNC(=O)CN(Cc1ccco1)C(=O)c1snc(C(N)=O)c1N,-6.1,1,-4.6,16.5,-4.3
Cc1cc(Cl)cc(C)c1OCCCCN1CCOCC1,32.2,0.9,99.7*,-18.6,10.0
COCCn1c(-c2ccc(OC)cc2)cnc1SCC(=O)Nc1cccc2ccccc12,3.3,0.8,77.3*,-24.5,22.8
Cc1ccc(N2C(=O)C3CC(c4ccccc4)=C4C5C=CC(C6C(=O)N(c7ccc(C)cc7C)C(=O)C56)C4C3C2=O)c(C)c1 (stereo not drawn),nt,0.9,77.8*,-1.3,12.2
COc1ccc(-c2nn(C)c(=O)c3ccccc23)cc1NC(=O)Cn1nc(C)c2ccccc2c1=O,7.2,0.7,99.5*,-48.9,29.2
Cc1ccc(-c2cnc(SCC(=O)N3CCCc4ccccc43)n2C)cc1,25.4,0.8,-1.6,-0.1,21.5
COc1cc(OC)cc(C(=O)N[C@H](C(=O)OCC(=O)Nc2ccc(F)c(F)c2F)C(C)C)c1,-6.3,1,1.7,0.8,0.5
Cc1csc(NC(=O)c2ccccc2C(=O)O)n1,5.8,0.9,-5.3,-11.4,14.4
